# Bioassay records: PubChem BioAssay, Johns Hopkins Ion Channel Center
# Hits are enriched below; roughly 3.7% of the tested compounds scored in any of these assays.
# hERG protect: hERG rescue from dofetilide block, primary screen, cell-based, CHO-hERG, FluxOR thallium flux, dofetilide IC70. dofetilide IC70 present. activation (rescue from dofetilide block), less the hit threshold, % at 10 µM. 310,000 compounds, 0.51% hits. AID 1511, 2009;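 active = activation above the mean of controls blocked by dofetilide plus 5 SD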;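 note: thallium influx through hERG after potassium depolarization seen as dye fluorescence rise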
# KCNK3 inh: human KCNK3 channel inhibitors, primary screen, CHO cells, FluxOR thallium flux, B-score | FluxOR fluorescence; hits give low values | Potassium channel subfamily K member 3 (Homo sapiens), O14649 | B-score at 10 µM | 340,000 compounds, 0.84% hits | AID 602410, 2012;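 active = B-score under library mean minus 4 SD, starting fluorescence ratio at most library mean plus 5 SD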;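 note: more negative B-score means stronger inhibition of thallium flux through KCNK3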
# Kir21 block: inhibitors of mouse Kir2.1 inward-rectifier potassium channel; Inward rectifier potassium channel 2 (Mus musculus), P35561; HEK293-Kir2.1, FluxOR thallium flux fluorescence; hits give low values; B-score at 10 µM; 310,000 compounds, 0.85% hits; AID 1672, 2009;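 active = fluorescence ratio B-score at or below minus 3 SD of library scores, with starting-brightness B-score within 2 SD, cut at about -4.2 in these data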;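 note: channel flux triggered by added potassium and thallium sulfate stimulus; B-score of peak minus minimum fluorescence over baseline after thallium stimulus; more negative B-score means stronger Kir2.1 block with less thallium influx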
# KCNQ1 pot: potentiators or activators of KCNQ1 channel, primary screen, cell-based, thallium flux, high-throughput; CHO-K1 KCNQ1, thallium flux FluxOR fluorescence; hits give high values; B-score at 10 µM; 310,000 compounds, 0.35% hits;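 active = fluorescence ratio B-score, a plate-corrected score, at least three library SD, with initial intensity B-score within 5 SD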
# Target sequence (P51787 whole entry, looked up): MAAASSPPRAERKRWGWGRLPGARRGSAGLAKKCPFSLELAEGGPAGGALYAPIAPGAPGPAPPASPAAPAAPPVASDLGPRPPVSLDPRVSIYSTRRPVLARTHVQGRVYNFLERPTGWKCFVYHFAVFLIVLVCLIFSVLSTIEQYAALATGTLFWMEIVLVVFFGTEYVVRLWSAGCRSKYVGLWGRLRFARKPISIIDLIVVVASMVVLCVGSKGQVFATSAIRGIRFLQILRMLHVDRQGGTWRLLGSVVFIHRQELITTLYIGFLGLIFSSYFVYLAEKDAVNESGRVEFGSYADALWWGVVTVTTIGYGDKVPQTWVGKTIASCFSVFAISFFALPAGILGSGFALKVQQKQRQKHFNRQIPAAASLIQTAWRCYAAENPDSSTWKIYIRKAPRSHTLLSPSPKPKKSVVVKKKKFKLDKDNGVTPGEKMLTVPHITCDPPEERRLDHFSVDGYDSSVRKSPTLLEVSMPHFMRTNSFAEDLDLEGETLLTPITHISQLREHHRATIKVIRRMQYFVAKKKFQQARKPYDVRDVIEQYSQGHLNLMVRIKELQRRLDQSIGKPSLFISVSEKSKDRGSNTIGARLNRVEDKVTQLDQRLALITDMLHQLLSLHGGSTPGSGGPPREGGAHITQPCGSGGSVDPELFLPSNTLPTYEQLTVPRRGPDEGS
#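 assay system = CHO-K1 cells stably expressing KCNQ1 | medium = assay buffer, equal DMSO in all wells | timing = 37 °C overnight plating, 90-min dark dye load, 20-min compound pretreatment | measured by = kinetic FluxOR thallium fluorescence, 10-s 1-Hz baseline, 110-s post-stimulus read | measure = fluorescence change relative to baseline, converted to B score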
# KCNQ1 inh: inhibitors of human KCNQ1 channel, primary screen, cell-based, thallium flux, high-throughput; B-score at 10 µM; Potassium voltage-gated channel subfamily KQT member 1 (Homo sapiens), P51787; 310,000 compounds, 1.3% hits; CHO-K1 KCNQ1, FluxOR thallium flux fluorescence; hits give high values;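 active = compounds whose thallium flux B-score, printed positive for inhibition, exceeds three library SD while starting fluorescence stays within three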;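 note: channel opened by potassium depolarization with thallium stimulus after 20 min compound exposure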
# KCNK9 inh: KCNK9 potassium channel inhibitors, primary screen, HEK293 cells, thallium flux; Potassium channel subfamily K member 9 (Homo sapiens), Q9NPC2; FluxOR thallium flux fluorescence; hits give low values; B-score at 10 µM; 310,000 compounds, 1.2% hits; AID 488922, 2010;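 active = ratio B-score over 3 SD below the library mean, with starting fluorescence within 5 SD of its mean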;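 note: negative B-score means less thallium flux so channel inhibition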
# KCNK3 inh conf: retest of human KCNK3 channel inhibitors, confirmation, CHO cells, FluxOR thallium flux, triplicate; FluxOR fluorescence; 0% buffer, 100% carvedilol maximal block; AID 651638, 2012; 2,400 compounds, 99% hits; ratio percent of control, % at 10 µM; shares compounds with KCNK3 inh;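 active = ratio percent of control, averaged over triplicates, above buffer control mean plus 5 SD, cut at about 64% in these data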;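 note: ratio is the fluorescence rise from min to max over baseline after thallium stimulus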
# KCNK3 uninduced: thallium flux inhibition in non-induced cells, primary screen, counter-screen for KCNK3 inhibitor project, cell-based, non-induced KCNK3 line, FluxOR thallium, triplicate. shares compounds with KCNK3 inh. non-induced KCNK3 parental cells; hits give low values. thallium flux ratio (lower = more inhibition) at 10 µM. 2,400 compounds, 40% hits;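 active = thallium flux ratio, averaged over three wells, more than 5 SD below the buffer control mean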;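 note: host cells are CHO cells without KCNK3 induction; ratio is peak minus trough fluorescence over baseline then normalized to buffer controls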
# Active calls of the source: *; i = inactive; x = no result shown.
SMILES,hERG protect,KCNK3 inh,Kir21 block,KCNQ1 pot,KCNQ1 inh,KCNK9 inh,KCNK3 inh conf,KCNK3 uninduced
COc1ccc(O)c(C=NCC(C)N=Cc2cc(OC)ccc2O)c1 (stereo not drawn),-3,i,0.9,i,i,i,x,x
Cc1cc(=O)oc2cc(NC(=O)c3ccccc3OC(F)F)ccc12,-6,-11*,0.95,i,i,i,105*,i
O=C(NCC(c1ccco1)N1CCc2ccccc2C1)c1cccc(F)c1 (stereo not drawn),-13,i,-1.9,i,i,i,x,x
Cn1c(=O)c(C(=O)NCCc2ccccc2)c(O)c2ccccc21,-2,i,0.1,i,i,i,x,x
COc1cccc(NC(=O)CCC(=O)N2CC(C)Oc3ccc(C)cc32)c1 (stereo not drawn),-12,i,0.84,i,i,i,x,x
CC(C)=CCc1c(O)ccc2c1OC(c1ccc(O)c(O)c1)CC2=O (stereo not drawn),-38,-12*,-7.1*,i,i,-6.6*,138*,0.12*
CC(=O)N(C)N1c2ccccc2CCc2ccccc21,-12,-8.8*,-4.2,i,i,i,109*,i
O=C(Cc1ccccc1)Nc1cccc(-c2nc3ncccc3o2)c1,-2,-10*,-1.5,i,i,i,64*,i
COCCNC(=S)N/N=C/c1c2ccccc2cc2ccccc12,-27,-14*,0.64,i,i,i,110*,i
COC(=O)c1cccc(NC(=O)CC2C(=O)NCCN2C(=O)Nc2cc(C)cc(C)c2)c1 (stereo not drawn),-16,-9.2*,0.05,i,i,i,119*,0.14*
Cc1ccccc1OCC(O)Cn1c2ccccc2c2ccccc21 (stereo not drawn),-5,-9.7*,-1.2,i,i,-6.7*,131*,0.13*
CCCOC(=O)/C(=C\C=C\c1ccco1)NC(=O)c1ccccc1,-18,-10*,0.58,i,i,i,107*,0.15*
CCC(Cc1ccccc1)NS(=O)(=O)c1csc(C(N)=O)c1 (stereo not drawn),-3,i,-0.65,i,i,i,x,x
Cc1cc(C)c(S(=O)(=O)c2cccc(Cl)c2)c(Cl)n1,-9,i,-0.36,i,i,i,x,x
Oc1cc2c(cc1CN1CCN(c3cccc(C(F)(F)F)c3)CC1)CCC2,-14,-9.4*,0.56,i,i,i,100*,0.15*
Cn1cccc1C1C=C(c2ccc(C(C)(C)C)cc2)Nc2ncnn21 (stereo not drawn),-18,-9.1*,1.9,i,i,i,111*,i
CC1Cc2ccccc2N1S(=O)(=O)c1cccs1 (stereo not drawn),-15,-9.4*,-2.7,i,i,i,124*,0.13*
O=C(C1CCC1)N1CCc2cc(S(=O)(=O)N3CCCCC3)ccc21,-7,i,-0.52,i,i,i,x,x
CCn1c2ccccc2c2cc(NC(=O)c3ccc(Br)o3)ccc21,-10,-11*,-1.3,i,i,i,116*,i
C=CCc1cccc(/C=N/NC(=O)c2ccccc2OC)c1O,-11,-9.5*,-0.02,i,i,-7.7*,94*,i
Cc1ccc(C)c(N2CCN(C(=O)c3ccc(Cn4c(=O)[nH]c5ccccc5c4=O)cc3)CC2)c1,-12,i,-0.8,i,i,i,x,x
CCN(CC)S(=O)(=O)c1ccc(N2CCOCC2)c(NC(=O)c2cccc3ccccc23)c1,-14,i,0.86,i,i,i,x,x
CC(OC(=O)/C=C/c1ccc2ccccc2n1)C(=O)N(C)c1ccccc1 (stereo not drawn),x,i,x,x,x,x,x,x
COc1ccc(CN(CC(O)COc2cccc3[nH]cc(C)c23)C(C)(C)C)cc1 (stereo not drawn),-10,i,0.08,i,i,i,x,x
COc1ccc2cc(C=NS(=O)(=O)c3ccc(C)cc3)n(C)c2c1,x,i,x,x,x,x,x,x
SMILES,hERG protect,KCNK3 inh,Kir21 block,KCNQ1 pot,KCNQ1 inh,KCNK9 inh,KCNK3 inh conf,KCNK3 uninduced
O=[N+]([O-])c1cccc(CSc2ncnc3ccccc23)c1,-14,-9.6*,0.54,i,i,i,84*,i
COc1cccc(C(=O)Nc2cccc(NC(=O)c3ccccc3Cl)c2)c1,-2,-12*,1,i,i,i,96*,i
Cc1ccc(SCc2ccc(C(=O)Nc3ccccc3C(=O)NC(C)C)cc2)cc1,-2,i,0.38,i,i,i,x,x
CSc1ncc(C(=O)Nc2ccccc2C)c(C)n1,-4,i,1.1,i,i,i,x,x
O=C(CN1CCN(S(=O)(=O)c2ccccc2F)CC1)Nc1ccnn1C1CCCC1,x,i,x,x,x,x,x,x
CCC/C(O)=C1\C(=O)CCCC1=NCCc1ccc(OCC)c(OCC)c1,-13,-9.2*,-0.38,i,i,i,117*,i
C#CCN1N=C(c2ccc(C)cc2)CSC1=O,-3,i,0.72,i,i,i,x,x
COc1cc(/C=N/Nc2nc(C)nc3c2cnn3-c2ccccc2)ccc1O,4,i,-0.53,i,i,i,x,x
CCCCCCC(=O)Nc1ccc(C(=O)N/N=C/c2cccnc2)cc1,-4,i,2.2,i,i,i,x,x
COc1ccc(Br)cc1CNC(=O)CN1C(=O)C(c2ccccc2)Oc2cccnc21 (stereo not drawn),-10,-10*,-0.55,i,i,i,95*,i
COc1ccc(CNC(=O)C2CCC(CNC(=O)[C@@H]3Cc4ccccc4CN3)CC2)cc1 (stereo partly drawn),-4,i,0.55,i,i,i,x,x
CCN1C(=O)[C@H]2[C@@H](c3ccc(Cl)cc3)N3C(=O)CN(CCOC)C(=O)[C@@]3(C)[C@H]2C1=O,-5,i,0.4,i,i,i,x,x
O=C(Nc1nc(-c2ccc3c(c2)OCO3)cs1)C1COc2ccccc2O1 (stereo not drawn),-15,-11*,0.01,i,i,i,109*,i
